{"data": "Results pooled from the literature", "target": "Serine/threonine-protein kinase PLK3 (PLK3, Homo sapiens, UniProt Q9H4B4)"}
{"SMILES": "COc1cc(-c2cc(-c3ccc(N4CCNCC4)cc3)cnc2C)cc(OC)c1OC", "observed": "enzyme activity", "mode": "inhibitor", "tested at": "0.1 µM", "endpoint": "inhibition", "value": "4%"}
{"SMILES": "Cc1ccc(C(=O)Nc2ccc(CN3CCN(C)CC3)c(C(F)(F)F)c2)cc1C#Cc1cnc2cccnn12", "observed": "enzyme activity", "mode": "inhibitor", "tested at": "23.5 nM", "endpoint": "remaining activity", "value": "89%"}
{"SMILES": "CC(C)(C)c1nc2c(s1)c1nc(N)ncc1c1ccc(NS(=O)(=O)c3c(F)cccc3F)c(F)c12", "observed": "enzyme activity", "mode": "inhibitor", "technique": "radiometric", "tested at": "1 µM", "endpoint": "remaining activity", "value": "91%"}
{"SMILES": "O=C(NC[C@@H]1[C@H]2CN(C(=O)OCc3cc(C(F)(F)F)cc(C(F)(F)F)c3)C[C@@H]12)c1ccc2[nH]nnc2c1", "observed": "cell-free assay", "technique": "competition with immobilised ligand", "tested at": "1 µM", "endpoint": "remaining binding", "value": "89%"}
{"SMILES": "CC(C)c1ccc(NC(=O)c2cccs2)c(-c2nc3ccccc3[nH]c2=O)c1", "observed": "enzyme activity", "mode": "inhibitor", "tested at": "1 µM", "endpoint": "activity vs control", "value": "97%"}
{"SMILES": "O=C1NC(c2ccccn2)Sc2ccccc21 (stereo not shown)", "observed": "cell-free assay", "technique": "competition with immobilised ligand", "tested at": "1 µM", "endpoint": "remaining binding", "value": "88%"}
{"SMILES": "Cc1ccc(Nc2nccc(N(C)c3ccc4c(C)n(C)nc4c3)n2)cc1S(N)(=O)=O", "observed": "enzyme activity", "mode": "inhibitor", "tested at": "0.3 µM", "endpoint": "inhibition", "value": "-9%"}
{"SMILES": "COc1cc2c(Nc3ccc(Br)cc3F)ncnc2cc1OCC1CCN(C)CC1", "observed": "cell-free assay", "tested at": "0.5 µM", "endpoint": "remaining signal", "value": "95%"}
{"SMILES": "CCN(CC)CCNC(=O)c1c(C)[nH]c(/C=C2\\C(=O)Nc3ccc(F)cc32)c1C", "observed": "enzyme activity", "mode": "inhibitor", "tested at": "0.3 µM", "endpoint": "inhibition", "value": "-10%"}
{"SMILES": "CC/C(=N\\NC(=O)NCc1cccc(O)c1)c1ccc(O)c(C)c1O", "observed": "enzyme activity", "mode": "inhibitor", "tested at": "0.1 µM", "endpoint": "inhibition", "value": "2.5%"}
{"SMILES": "CCS(=O)(=O)c1cc2cc(C[C@@](O)(CC(C)(C)c3ccc(F)cc3C(N)=O)C(F)(F)F)[nH]c2cn1", "observed": "cell-free assay", "technique": "competition with immobilised ligand", "tested at": "1 µM", "endpoint": "remaining binding", "value": "99%"}
{"SMILES": "CS(=O)(=O)Nc1cccc(-c2csc(NC(=O)CSc3nc4nccnc4c(=O)n3CCc3ccccc3)n2)c1", "observed": "enzyme activity", "mode": "inhibitor", "tested at": "10 µM", "endpoint": "inhibition", "value": "6%"}
{"SMILES": "CN1CCN(c2cnc3c(C4CCN(C(=O)c5ccc(OC(F)(F)F)cc5N)CC4)ncnc3c2)CC1", "observed": "cell-free assay", "technique": "competition with immobilised ligand", "tested at": "1 µM", "endpoint": "remaining binding", "value": "100%"}
{"SMILES": "CC(C)(O)[C@H]1CC[C@H](Nc2ccc3ncc(-c4cccc(C(F)(F)F)c4)n3n2)CC1", "observed": "enzyme activity", "mode": "inhibitor", "tested at": "1 µM", "endpoint": "remaining activity", "value": "102%"}
{"SMILES": "N#CC1(c2ccccn2)CCN(Cc2cc(C(=O)N3CCCC3)c(=O)n3ccccc23)CC1", "observed": "cell-free assay", "technique": "competition with immobilised ligand", "tested at": "1 µM", "endpoint": "remaining binding", "value": "100%"}
{"SMILES": "O=C(Nc1cnn(-c2csc(C(=O)NC3COC3)c2)c1)Nc1c(F)cccc1Cl", "observed": "enzyme activity", "mode": "inhibitor", "tested at": "5 µM", "endpoint": "remaining activity", "value": "96%"}
